{"source": "ChEMBL document CHEMBL4406880", "about": "“Design, synthesis, and bioactivity of dihydropyrimidine derivatives as kinesin spindle protein inhibitors” (Bioorg Med Chem, 2019)", "type_in_all_cases": "functional", "key": {"Hs-578T": {"test_system": "Hs-578T", "experiment": "Growth inhibition of human Hs 578T cells assessed as growth percentage at 10 uM incubated for 48 hrs by sulforhodamine B assay relative to control", "conditions": "read-out: Activity", "procedure,_shortened": "(§1)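 NCI-60 one-dose screen. Cells in RPMI 1640 with 5% FBS and 2 mM L-glutamine, seeded at 5,000–40,000 cells/well according to doubling time, and preincubated overnight at 37 °C, 5% CO2. A time-zero plate was TCA-fixed at drug addition. Compound from DMSO stock, final 10 µM, 48 h; DMSO vehicle controls. Fixation with TCA, 10% final (16% for suspension cells). SRB stain, Tris solubilization, A515. Result given as % growth versus untreated cells.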"}, "SR": {"test_system": "SR", "experiment": "Growth inhibition of human SR cells assessed as growth percentage at 10 uM incubated for 48 hrs by sulforhodamine B assay relative to control", "conditions": "read-out: Activity", "procedure,_shortened": "(§2)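 NCI-60 single-dose screen. Cells were grown in RPMI 1640 with 5% FBS and 2 mM L-glutamine and plated at 5,000–40,000 cells/well. After an overnight preincubation at 37 °C in 5% CO2, compound was added at a final 10 µM from a DMSO stock, with DMSO/PBS controls. After 48 h, cells were TCA-fixed and stained with 0.4% SRB, and absorbance was read at 515 nm. Growth is given as a percentage of untreated control.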"}, "NCI-H522": {"test_system": "NCI-H522", "experiment": "Growth inhibition of human NCI-H522 cells assessed as growth percentage at 10 uM incubated for 48 hrs by sulforhodamine B assay relative to control", "conditions": "NCI-H522, 48 h, read-out: Activity", "procedure,_shortened": "as §1"}, "SNB-75": {"test_system": "SNB-75", "experiment": "Growth inhibition of human SNB75 cells assessed as growth percentage at 10 uM incubated for 48 hrs by sulforhodamine B assay relative to control", "conditions": "SNB-75, 48 h, read-out: Activity", "procedure,_shortened": "as §2"}, "IGROV-1": {"test_system": "IGROV-1", "experiment": "Growth inhibition of human IGROV1 cells assessed as growth percentage at 10 uM incubated for 48 hrs by sulforhodamine B assay relative to control", "conditions": "IGROV-1, 48 h, read-out: Activity", "procedure,_shortened": "as §1"}, "T47D": {"test_system": "T47D", "experiment": "Growth inhibition of human T47D cells assessed as growth percentage at 10 uM incubated for 48 hrs by sulforhodamine B assay relative to control", "conditions": "read-out: Activity", "procedure,_shortened": "as §2"}, "CCRF-CEM": {"test_system": "CCRF-CEM", "experiment": "Growth inhibition of human CCRF-CEM cells assessed as growth percentage at 10 uM incubated for 48 hrs by sulforhodamine B assay relative to control", "conditions": "read-out: Activity", "procedure,_shortened": "(§3)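 NCI-60 one-dose screen: cells in RPMI 1640 with 5% FBS and 2 mM L-glutamine, plated at 5,000–40,000 cells/well and preincubated 24 h at 37 °C, 5% CO2. Compound is added from a DMSO stock to a final 10 µM and incubated 48 h. Cells are TCA-fixed and stained with sulforhodamine B, read at 515 nm. Output is % growth versus untreated control, with a time-zero plate.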"}, "SF-539": {"test_system": "SF-539", "experiment": "Growth inhibition of human SF539 cells assessed as growth percentage at 10 uM incubated for 48 hrs by sulforhodamine B assay relative to control", "conditions": "SF-539, 48 h, read-out: Activity", "procedure,_shortened": "as §2"}, "EKVX": {"test_system": "EKVX", "experiment": "Growth inhibition of human EKVX cells assessed as growth percentage at 10 uM incubated for 48 hrs by sulforhodamine B assay relative to control", "conditions": "read-out: Activity", "procedure,_shortened": "as §3"}, "M14": {"test_system": "M14", "experiment": "Growth inhibition of human M14 cells assessed as growth percentage at 10 uM incubated for 48 hrs by sulforhodamine B assay relative to control", "conditions": "M14, 48 h, read-out: Activity", "procedure,_shortened": "as §1"}, "786-0": {"test_system": "786-0", "experiment": "Growth inhibition of human 786-0 cells assessed as growth percentage at 10 uM incubated for 48 hrs by sulforhodamine B assay relative to control", "conditions": "786-0, 48 h, read-out: Activity", "procedure,_shortened": "as §3"}, "UO-31": {"test_system": "UO-31", "experiment": "Growth inhibition of human UO31 cells assessed as growth percentage at 10 uM incubated for 48 hrs by sulforhodamine B assay relative to control", "conditions": "UO-31, 48 h, read-out: Activity", "procedure,_shortened": "as §2"}, "BT-549": {"test_system": "BT-549", "experiment": "Growth inhibition of human BT549 cells assessed as growth percentage at 10 uM incubated for 48 hrs by sulforhodamine B assay relative to control", "conditions": "BT-549, 48 h, read-out: Activity", "procedure,_shortened": "as §3"}, "ACHN": {"test_system": "ACHN", "experiment": "Growth inhibition of human ACHN cells assessed as growth percentage at 10 uM incubated for 48 hrs by sulforhodamine B assay relative to control", "conditions": "read-out: Activity", "procedure,_shortened": "as §3"}, "RPMI-8226": {"test_system": "RPMI-8226", "experiment": "Growth inhibition of human RPMI8226 cells assessed as growth percentage at 10 uM incubated for 48 hrs by sulforhodamine B assay relative to control", "conditions": "RPMI-8226, 48 h, read-out: Activity", "procedure,_shortened": "as §2"}, "NCI-H322M": {"test_system": "NCI-H322M", "experiment": "Growth inhibition of human NCI-H322M cells assessed as growth percentage at 10 uM incubated for 48 hrs by sulforhodamine B assay relative to control", "conditions": "read-out: Activity", "procedure,_shortened": "as §1"}, "NCI-H226": {"test_system": "NCI-H226", "experiment": "Growth inhibition of human NCI-H226 cells assessed as growth percentage at 10 uM incubated for 48 hrs by sulforhodamine B assay relative to control", "conditions": "NCI-H226, 48 h, read-out: Activity", "procedure,_shortened": "as §1"}, "TK-10": {"test_system": "TK-10", "experiment": "Growth inhibition of human TK10 cells assessed as growth percentage at 10 uM incubated for 48 hrs by sulforhodamine B assay relative to control", "conditions": "TK-10, 48 h, read-out: Activity", "procedure,_shortened": "as §2"}, "NCI-H460": {"test_system": "NCI-H460", "experiment": "Growth inhibition of human NCI-H460 cells assessed as growth percentage at 10 uM incubated for 48 hrs by sulforhodamine B assay relative to control", "conditions": "NCI-H460, 48 h, read-out: Activity", "procedure,_shortened": "as §1"}, "PC-3": {"test_system": "PC-3", "experiment": "Growth inhibition of human PC3 cells assessed as growth percentage at 10 uM incubated for 48 hrs by sulforhodamine B assay relative to control", "conditions": "PC-3, 48 h, read-out: Activity", "procedure,_shortened": "as §2"}, "HOP-62": {"test_system": "HOP-62", "experiment": "Growth inhibition of human HOP62 cells assessed as growth percentage at 10 uM incubated for 48 hrs by sulforhodamine B assay relative to control", "conditions": "HOP-62, 48 h, read-out: Activity", "procedure,_shortened": "as §1"}, "SK-OV-3": {"test_system": "SK-OV-3", "experiment": "Growth inhibition of human SKOV3 cells assessed as growth percentage at 10 uM incubated for 48 hrs by sulforhodamine B assay relative to control", "conditions": "SK-OV-3, 48 h, read-out: Activity", "procedure,_shortened": "as §2"}, "MCF7": {"test_system": "MCF7", "experiment": "Growth inhibition of human MCF7 cells assessed as growth percentage at 10 uM incubated for 48 hrs by sulforhodamine B assay relative to control", "conditions": "MCF7, 48 h, read-out: Activity", "procedure,_shortened": "as §1"}, "MDA-MB-435": {"test_system": "MDA-MB-435", "experiment": "Growth inhibition of human MDA-MB-435 cells assessed as growth percentage at 10 uM incubated for 48 hrs by sulforhodamine B assay relative to control", "conditions": "MDA-MB-435, 48 h, read-out: Activity", "procedure,_shortened": "as §1"}, "MOLT-4": {"test_system": "MOLT-4", "experiment": "Growth inhibition of human MOLT4 cells assessed as growth percentage at 10 uM incubated for 48 hrs by sulforhodamine B assay relative to control", "conditions": "MOLT-4, 48 h, read-out: Activity", "procedure,_shortened": "as §1"}, "SNB-19": {"test_system": "SNB-19", "experiment": "Growth inhibition of human SNB19 cells assessed as growth percentage at 10 uM incubated for 48 hrs by sulforhodamine B assay relative to control", "conditions": "SNB-19, 48 h, read-out: Activity", "procedure,_shortened": "as §2"}, "MDA-MB-468": {"test_system": "MDA-MB-468", "experiment": "Growth inhibition of human MDA-MB-468 cells assessed as growth percentage at 10 uM incubated for 48 hrs by sulforhodamine B assay relative to control", "conditions": "MDA-MB-468, 48 h, read-out: Activity", "procedure,_shortened": "as §1"}}, "data": [{"smiles": "CC1=C(C(=O)OCc2ccccc2)C(c2ccc3c(c2)OCO3)NC(=O)N1", "note": "(racemic)", "values": [{"measurement": "growth at 10 µM", "setting": "Hs-578T", "value": 98.1, "unit": "%"}, {"measurement": "growth at 10 µM", "setting": "SR", "value": 104, "unit": "%"}, {"measurement": "growth at 10 µM", "setting": "NCI-H522", "value": 87.7, "unit": "%"}, {"measurement": "growth at 10 µM", "setting": "SNB-75", "value": 96, "unit": "%"}, {"measurement": "growth at 10 µM", "setting": "IGROV-1", "value": 97.2, "unit": "%"}, {"measurement": "growth at 10 µM", "setting": "T47D", "value": 89.2, "unit": "%"}, {"measurement": "growth at 10 µM", "setting": "CCRF-CEM", "value": 103, "unit": "%"}, {"measurement": "growth at 10 µM", "setting": "SF-539", "value": 97.8, "unit": "%"}, {"measurement": "growth at 10 µM", "setting": "EKVX", "value": 95.8, "unit": "%"}, {"measurement": "growth at 10 µM", "setting": "M14", "value": 97.4, "unit": "%"}, {"measurement": "growth at 10 µM", "setting": "786-0", "value": 99.1, "unit": "%"}, {"measurement": "growth at 10 µM", "setting": "UO-31", "value": 83.1, "unit": "%"}, {"measurement": "growth at 10 µM", "setting": "BT-549", "value": 80.2, "unit": "%"}, {"measurement": "growth at 10 µM", "setting": "ACHN", "value": 99.4, "unit": "%"}, {"measurement": "growth at 10 µM", "setting": "RPMI-8226", "value": 89.1, "unit": "%"}, {"measurement": "growth at 10 µM", "setting": "NCI-H322M", "value": 104, "unit": "%"}, {"measurement": "growth at 10 µM", "setting": "NCI-H226", "value": 95.9, "unit": "%"}, {"measurement": "growth at 10 µM", "setting": "TK-10", "value": 101, "unit": "%"}, {"measurement": "growth at 10 µM", "setting": "NCI-H460", "value": 109, "unit": "%"}, {"measurement": "growth at 10 µM", "setting": "PC-3", "value": 84.5, "unit": "%"}, {"measurement": "growth at 10 µM", "setting": "HOP-62", "value": 114, "unit": "%"}, {"measurement": "growth at 10 µM", "setting": "SK-OV-3", "value": 105, "unit": "%"}, {"measurement": "growth at 10 µM", "setting": "MCF7", "value": 101, "unit": "%"}, {"measurement": "growth at 10 µM", "setting": "MDA-MB-435", "value": 103, "unit": "%"}, {"measurement": "growth at 10 µM", "setting": "MOLT-4", "value": 104, "unit": "%"}, {"measurement": "growth at 10 µM", "setting": "SNB-19", "value": 96.1, "unit": "%"}, {"measurement": "growth at 10 µM", "setting": "MDA-MB-468", "value": 92, "unit": "%"}]}]}
